Assay results from different studies.
Protocols differ between the studies behind these lines. ≈ marks a conversion by molar mass, not a printed value.

| SMILES | target or system | test | test system | conditions | quantity | value |
| --- | --- | --- | --- | --- | --- | --- |
| Cc1ccc(C(CS(=O)(=O)c2ccccc2)=NN=C2N=C(c3ccc(Br)cc3)CS2)cc1 | WM 266-4 | cell growth or viability, MTT |  | 100 µM, 48 h | viability | 31.7% |
| Nc1ccc(S(=O)(=O)Nc2ncccn2)cc1 | Toxoplasma gondii | parasite growth | human Fibroblast | intracellular | IC50 | 27.3 µM |
| COc1cc2ncnc(NN=C3C(=O)Nc4ccc(F)cc43)c2cc1OC | ZR75 | cell growth or viability |  | 10 µM | inhibition | 19.2% |
| NC(=O)c1cccnc1 |  | tissue relaxation, agonist | rat |  | EC50 | ~1000 µM |
| C[C@@H](c1ncncc1F)[C@](O)(Cn1cncn1)c1ccc(F)cc1F | Acanthamoeba castellanii | parasite growth, resazurin |  | 96 h | IC50 | 2.69 µM |
| NC(=S)NN=C(CS(=O)(=O)c1ccccc1)c1ccc(F)cc1 | WM 266-4 | cell growth or viability, MTT |  | 25 µM, 48 h | viability | 31.3% |
| Cc1ncc([N+](=O)[O-])n1CCO | Lacticaseibacillus casei | microbial growth, agar dilution |  | 48 h | MIC | > 16 µg/mL |
| Cc1ccc(C(CS(=O)(=O)c2ccccc2)=NNC2=NC(=O)C(=NNc3ccccc3)S2)cc1 | WM 266-4 | cell growth or viability, MTT |  | 25 µM, 48 h | viability | 41.2% |
| COc1ccc(-c2nc(NN=C3C(=O)Nc4ccccc43)c3ccccc3n2)cc1OC | ZR75 | cell growth or viability |  | 30 µM | inhibition | 54.9% |
| O=c1[nH]c(NCc2ccc(Cl)c(Cl)c2)nc2ncn(CCN3CCOCC3)c12 | Lacticaseibacillus casei | microbial growth, agar dilution |  | 48 h | MIC | 16 µg/mL (≈ 37.8 µM) |
| CCN(CC)CCNC(=O)c1c(C)[nH]c(/C=C2\C(=O)Nc3ccc(F)cc32)c1C | ZR75 | cell growth or viability |  | 30 µM | inhibition | 90.7% |
| CC(C)(C)C1=CC(=NNc2ccc(C#N)cc2)C=C(C(C)(C)C)C1=O | Toxoplasma gondii | parasite growth, fluorescence |  | 5 days, intracellular | IC50 | 3.8 µM |
